Data on five compounds can be found in ChEMBL document CHEMBL1125626, “Synthesis and structure-activity relationship of new cephalosporins with amino heterocycles at C-7. Dependence of the antibacterial spectrum and beta-lactamase stability on the pKa of the C-7 heterocycle” (1991).

Values after ≈ are worked out from the molar mass of the structure shown.

One assay has as its system Proteus mirabilis. Description: Minimum inhibitory concentration against Proteus mirabilis A18 (inoculum, 10e5 cfu per spot). It is filed as functional. Summed up: (§1)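 MIC in µg/mL, determined in Jewell and Permain growth medium with spot inoculation at 10^5 cfu per spot.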
The subject of assay [1] is Escherichia coli. As to the kind of experiment: Minimum inhibitory concentration against Escherichia coli A8 (inoculum, 10e5 cfu per spot). It is filed as functional. Summed up: as §1
For the next assay, the system named is Streptococcus pyogenes. Description: Minimum inhibitory concentration against Streptococcus pyogenes (inoculum, 10e5 cfu per spot) A1. It is filed as functional. Summed up:
as §1

The test system of assay [2] is Escherichia coli. As to the kind of experiment: Minimum inhibitory concentration against Escherichia coli X4 (inoculum, 10e4 cfu per spot).
Assay [3] deals with Enterobacter cloacae. Description: Minimum inhibitory concentration against Enterobacter cloacae A13 (inoculum, 10e5 cfu per spot). Format: functional. Summed up:
as §1

Assay [4] concerns Escherichia coli. Description: Minimum inhibitory concentration against Escherichia coli DCO (inoculum, 10e4 cfu per spot). Format: functional. The method, boiled down: (§2)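 MIC in µg/mL, determined in Jewell and Permain growth medium with spot inoculation at 10^4 cfu per spot. P99 is described as a constitutive type I lactamase producer.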
Assay [5] deals with Staphylococcus aureus. As to the kind of experiment: Minimum inhibitory concentration against Staphylococcus aureus A6 (inoculum, 10e5 cfu per spot). Format: functional. Summed up: as §1
The test system of the next assay is Serratia marcescens. Description: Minimum inhibitory concentration against Serratia marcescens A16 (inoculum, 10e5 cfu per spot). It is filed as functional. Summed up:
as §1

Assay [6] has as its system Enterobacter cloacae. As to the kind of experiment: Minimum inhibitory concentration against Enterobacter cloacae P99 (inoculum, 10e4 cfu per spot). It is filed as functional. The method, boiled down: as §2
Assay [7] deals with Klebsiella aerogenes. Description: Minimum inhibitory concentration against Klebsiella aerogenes X5L (inoculum, 10e4 cfu per spot). Format: functional. Summed up: as §2
Another assay concerns Proteus vulgaris. Description: Minimum inhibitory concentration against Proteus vulgaris Pv9 (inoculum, 10e5 cfu per spot).
Assay [8] relates to Escherichia coli. As to the kind of experiment: Minimum inhibitory concentration against Escherichia coli TEM X3 (inoculum, 10e4 cfu per spot)(TEM I type lactamase producer).
The next assay deals with Pseudomonas aeruginosa. Description: Minimum inhibitory concentration against Pseudomonas aeruginosa A21 (inoculum, 10e5 cfu per spot). It is filed as functional. The method, boiled down: as §1
For assay [9], the system named is Enterobacter cloacae. Description: Minimum inhibitory concentration against Enterobacter cloacae P99 (inoculum, 10e4 cfu per spot)(type I lactamase producer). Format: functional. Summed up:
as §2

The subject of another assay is Klebsiella pneumoniae. Description: Minimum inhibitory concentration against Klebsiella pneumoniae A24 (inoculum, 10e5 cfu per spot). Format: functional. Summed up: as §1
In assay [10] the test system is Klebsiella aerogenes. As to the kind of experiment: Minimum inhibitory concentration against Klebsiella aerogenes X6 (inoculum, 10e4 cfu per spot). It is filed as functional. The method, boiled down:
as §2

The test system of assay [11] is Staphylococcus aureus. As to the kind of experiment: Minimum inhibitory concentration against Staphylococcus aureus A4 (inoculum, 10e5 cfu per spot). Format: functional. Summed up:
as §1

The test system of assay [12] is Escherichia coli. As to the kind of experiment: Minimum inhibitory concentration against Escherichia coli DC2 (inoculum, 10e4 cfu per spot). It is filed as functional. Summed up: as §2

Regarding `CC(=O)OCC1=C(C(=O)OC(C)(C)C)N2C(=O)[C@@H](Nc3nc4cc(N)ccc4[nH]3)C2SC1` (stereo not given in full), the minimum inhibitory concentration (MIC) against Proteus mirabilis came to 32 µg/mL (≈ 69.6 µM); against Escherichia coli [1], 0.25 µg/mL (≈ 0.544 µM); in the assay on Streptococcus pyogenes, 1 µg/mL (≈ 2.18 µM); in the assay with Escherichia coli [2], 0.06 µg/mL (≈ 0.131 µM); in the assay with Enterobacter cloacae [3] it was 256 µg/mL (≈ 557 µM); against Escherichia coli [4] it was 0.06 µg/mL (≈ 0.131 µM). Further, the MIC worked out at 2 µg/mL (≈ 4.35 µM) in the assay with Staphylococcus aureus [5]; 256 µg/mL (≈ 557 µM) in the assay with Serratia marcescens; 0.06 µg/mL (≈ 0.131 µM) with Enterobacter cloacae [6]; 8 µg/mL (≈ 17.4 µM) against Klebsiella aerogenes [7]; 128 µg/mL (≈ 279 µM) with Proteus vulgaris; 1 µg/mL (≈ 2.18 µM) against Escherichia coli [8]. The MIC in the assay on Pseudomonas aeruginosa is greater than 256 µg/mL; against Enterobacter cloacae [9] it was 32 µg/mL (≈ 69.6 µM); against Klebsiella pneumoniae it was 0.5 µg/mL (≈ 1.09 µM); with Klebsiella aerogenes [10], 0.12 µg/mL (≈ 0.261 µM); in the assay on Staphylococcus aureus [11] it was 32 µg/mL (≈ 69.6 µM); in the assay with Escherichia coli [12], 0.03 µg/mL (≈ 0.0653 µM).
In the case of `Cc1nnc(SCC2=C(C(=O)OC(C)(C)C)N3C(=O)[C@@H](NC4=NCCN4)C3SC2)s1` (stereo not given in full), the MIC in the assay with Proteus mirabilis was greater than 256 µg/mL; against Escherichia coli [1], 4 µg/mL (≈ 8.54 µM); in the assay with Streptococcus pyogenes, 16 µg/mL (≈ 34.1 µM); with Escherichia coli [2], 4 µg/mL (≈ 8.54 µM); against Enterobacter cloacae [3], 64 µg/mL (≈ 137 µM); against Escherichia coli [4] it was 8 µg/mL (≈ 17.1 µM). The MIC in the assay with Staphylococcus aureus [5] is greater than 256 µg/mL; in the assay on Serratia marcescens, 64 µg/mL (≈ 137 µM); in the assay with Enterobacter cloacae [6], 8 µg/mL (≈ 17.1 µM); against Klebsiella aerogenes [7], 16 µg/mL (≈ 34.1 µM); in the assay with Proteus vulgaris, 64 µg/mL (≈ 137 µM); with Escherichia coli [8], 8 µg/mL (≈ 17.1 µM). Besides, the minimum inhibitory concentration (MIC) in the assay with Pseudomonas aeruginosa was greater than 256 µg/mL; against Enterobacter cloacae [9], 16 µg/mL (≈ 34.1 µM); against Klebsiella pneumoniae it was 4 µg/mL (≈ 8.54 µM); against Klebsiella aerogenes [10], 8 µg/mL (≈ 17.1 µM); with Staphylococcus aureus [11], greater than 256 µg/mL; in the assay with Escherichia coli [12] it was 1 µg/mL (≈ 2.13 µM).
On to `CC1=C(C(=O)OC(c2ccccc2)c2ccccc2)N2C(=O)[C@@H](NC3=NC(c4ccc(O)c(O)c4)CN3)C2SC1` (stereo not given in full), for which the minimum inhibitory concentration (MIC) was greater than 256 µg/mL against Proteus mirabilis; 4 µg/mL (≈ 7.19 µM) against Escherichia coli [1]; greater than 256 µg/mL against Streptococcus pyogenes; 2 µg/mL (≈ 3.59 µM) against Escherichia coli [2]; greater than 256 µg/mL against Enterobacter cloacae [3]; 4 µg/mL (≈ 7.19 µM) against Escherichia coli [4]. Further, the MIC is greater than 256 µg/mL against Staphylococcus aureus [5]; greater than 256 µg/mL with Serratia marcescens; 2 µg/mL (≈ 3.59 µM) against Enterobacter cloacae [6]; 8 µg/mL (≈ 14.4 µM) in the assay with Klebsiella aerogenes [7]; greater than 256 µg/mL with Proteus vulgaris; 2 µg/mL (≈ 3.59 µM) with Escherichia coli [8]. For the same compound, the MIC against Pseudomonas aeruginosa is greater than 256 µg/mL; with Enterobacter cloacae [9], 4 µg/mL (≈ 7.19 µM); in the assay on Klebsiella pneumoniae, greater than 256 µg/mL; with Klebsiella aerogenes [10] it was 4 µg/mL (≈ 7.19 µM); in the assay with Staphylococcus aureus [11] it was greater than 256 µg/mL; with Escherichia coli [12] it was 2 µg/mL (≈ 3.59 µM).
In the case of `CC(=O)OCC1=C(C(=O)OC(c2ccccc2)c2ccccc2)N2C(=O)[C@@H](Nc3nc4cc(CN)ccc4[nH]3)C2SC1` (stereo not given in full), the minimal inhibitory concentration (MIC) was 32 µg/mL (≈ 54.8 µM) against Proteus mirabilis; 0.12 µg/mL (≈ 0.206 µM) in the assay on Escherichia coli [1]; 0.5 µg/mL (≈ 0.857 µM) with Streptococcus pyogenes; 0.12 µg/mL (≈ 0.206 µM) in the assay with Escherichia coli [2]; 256 µg/mL (≈ 439 µM) against Enterobacter cloacae [3]; 0.12 µg/mL (≈ 0.206 µM) with Escherichia coli [4]. In addition, the minimum inhibitory concentration (MIC) with Staphylococcus aureus [5] is 4 µg/mL (≈ 6.85 µM); in the assay on Serratia marcescens, greater than 256 µg/mL; against Enterobacter cloacae [6], 0.12 µg/mL (≈ 0.206 µM); against Klebsiella aerogenes [7], 32 µg/mL (≈ 54.8 µM); against Proteus vulgaris, 64 µg/mL (≈ 110 µM); in the assay on Escherichia coli [8], 2 µg/mL (≈ 3.43 µM). Moreover, the MIC was greater than 256 µg/mL with Pseudomonas aeruginosa; 64 µg/mL (≈ 110 µM) in the assay with Enterobacter cloacae [9]; 1 µg/mL (≈ 1.71 µM) in the assay on Klebsiella pneumoniae; 0.25 µg/mL (≈ 0.428 µM) in the assay with Klebsiella aerogenes [10]; 32 µg/mL (≈ 54.8 µM) against Staphylococcus aureus [11]; 0.06 µg/mL (≈ 0.103 µM) against Escherichia coli [12].
Consider `CC1(C)S[C@@H]2[C@H](/N=C/N3CCCCCC3)C(=O)N2[C@H]1C(=O)O` [AMDINOCILLIN], for which the MIC stood at 32 µg/mL (≈ 98.3 µM) in the assay on Proteus mirabilis; 0.06 µg/mL (≈ 0.184 µM) against Escherichia coli [1]; 16 µg/mL (≈ 49.2 µM) with Streptococcus pyogenes; 0.03 µg/mL (≈ 0.0922 µM) in the assay on Escherichia coli [2]; 0.25 µg/mL (≈ 0.768 µM) against Enterobacter cloacae [3]; 0.03 µg/mL (≈ 0.0922 µM) against Escherichia coli [4]. The minimal inhibitory concentration (MIC) in the assay on Staphylococcus aureus [5] was 16 µg/mL (≈ 49.2 µM); against Serratia marcescens it was 128 µg/mL (≈ 393 µM); with Enterobacter cloacae [6] it was 0.03 µg/mL (≈ 0.0922 µM); in the assay on Klebsiella aerogenes [7], 4 µg/mL (≈ 12.3 µM); against Proteus vulgaris, 64 µg/mL (≈ 197 µM); against Escherichia coli [8], 1 µg/mL (≈ 3.07 µM). In addition, the MIC was greater than 256 µg/mL against Pseudomonas aeruginosa; 0.06 µg/mL (≈ 0.184 µM) in the assay with Enterobacter cloacae [9]; 0.03 µg/mL (≈ 0.0922 µM) with Klebsiella pneumoniae; 0.12 µg/mL (≈ 0.369 µM) in the assay on Klebsiella aerogenes [10]; greater than 256 µg/mL with Staphylococcus aureus [11]; 0.004 µg/mL (≈ 0.0123 µM) in the assay with Escherichia coli [12].

The MIC is the least concentration at which growth counts as inhibited. A high value points to a need for much substance.
